Reference: ChEMBL document CHEMBL4680226, “Design, synthesis, and evaluation of N-phenyl-4-(2-phenylsulfonamido)-benzamides as microtubule-targeting agents in drug-resistant cancer cells, displaying HDAC inhibitory response” (Eur J Med Chem, 2020)
Active and inactive are the calls of the source. The rule behind the calls is not given here.

Legend:
[1] = tested on: KB-VIN; experiment: Induction of apoptosis in human KB-VIN cells assessed as increase in cleaved caspase-9 expression at 0.01 to 0.5 uM by Western blot analysis; format: functional, cell-based; settings: dose 0.01-0.5 µM
Method in brief: (§1)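 Resistant KB cells attached overnight, then drug-treated at the stated concentrations and times (24 h or 48 h). Lysates were immunoblotted for cleaved PARP, caspase-3, -8 and -9, and γH2AX, with anti-mouse or anti-rabbit IgG secondaries.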

[2] = tested on: KB-VIN; experiment: Induction of apoptosis in human KB-VIN cells assessed as increase in cleaved PARP expression at 0.01 to 0.5 uM by Western blot analysis; format: functional, cell-based; settings: dose 0.01-0.5 µM; method in brief: as §1
[3] = biological target: Histone deacetylase 3/Nuclear receptor corepressor 2 (HDAC3/NCoR2) (Homo sapiens, UniProt O15379); experiment: Inhibition of human recombinant HDAC3/NCOR2 using RHKKAc-AMC as substrate measured after 60 mins by fluorescence assay; format: protein-complex assay
Histone deacetylase 3/Nuclear receptor corepressor 2 (HDAC3/NCoR2), sequence (O15379 whole entry): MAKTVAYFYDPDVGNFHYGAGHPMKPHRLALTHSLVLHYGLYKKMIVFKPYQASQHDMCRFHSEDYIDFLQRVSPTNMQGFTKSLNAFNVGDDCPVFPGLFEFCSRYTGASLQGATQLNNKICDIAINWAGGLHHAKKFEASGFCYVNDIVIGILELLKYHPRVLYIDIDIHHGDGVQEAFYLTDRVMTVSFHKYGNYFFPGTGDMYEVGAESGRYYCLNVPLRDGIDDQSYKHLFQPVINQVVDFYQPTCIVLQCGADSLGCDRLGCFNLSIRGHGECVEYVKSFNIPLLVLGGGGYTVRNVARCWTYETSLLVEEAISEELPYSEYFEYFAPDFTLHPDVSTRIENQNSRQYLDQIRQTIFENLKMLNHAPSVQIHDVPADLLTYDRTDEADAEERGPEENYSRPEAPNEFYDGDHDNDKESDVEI
Histone deacetylase 3/Nuclear receptor corepressor 2 (HDAC3/NCoR2), sequence (Q9Y618 whole entry, further chain): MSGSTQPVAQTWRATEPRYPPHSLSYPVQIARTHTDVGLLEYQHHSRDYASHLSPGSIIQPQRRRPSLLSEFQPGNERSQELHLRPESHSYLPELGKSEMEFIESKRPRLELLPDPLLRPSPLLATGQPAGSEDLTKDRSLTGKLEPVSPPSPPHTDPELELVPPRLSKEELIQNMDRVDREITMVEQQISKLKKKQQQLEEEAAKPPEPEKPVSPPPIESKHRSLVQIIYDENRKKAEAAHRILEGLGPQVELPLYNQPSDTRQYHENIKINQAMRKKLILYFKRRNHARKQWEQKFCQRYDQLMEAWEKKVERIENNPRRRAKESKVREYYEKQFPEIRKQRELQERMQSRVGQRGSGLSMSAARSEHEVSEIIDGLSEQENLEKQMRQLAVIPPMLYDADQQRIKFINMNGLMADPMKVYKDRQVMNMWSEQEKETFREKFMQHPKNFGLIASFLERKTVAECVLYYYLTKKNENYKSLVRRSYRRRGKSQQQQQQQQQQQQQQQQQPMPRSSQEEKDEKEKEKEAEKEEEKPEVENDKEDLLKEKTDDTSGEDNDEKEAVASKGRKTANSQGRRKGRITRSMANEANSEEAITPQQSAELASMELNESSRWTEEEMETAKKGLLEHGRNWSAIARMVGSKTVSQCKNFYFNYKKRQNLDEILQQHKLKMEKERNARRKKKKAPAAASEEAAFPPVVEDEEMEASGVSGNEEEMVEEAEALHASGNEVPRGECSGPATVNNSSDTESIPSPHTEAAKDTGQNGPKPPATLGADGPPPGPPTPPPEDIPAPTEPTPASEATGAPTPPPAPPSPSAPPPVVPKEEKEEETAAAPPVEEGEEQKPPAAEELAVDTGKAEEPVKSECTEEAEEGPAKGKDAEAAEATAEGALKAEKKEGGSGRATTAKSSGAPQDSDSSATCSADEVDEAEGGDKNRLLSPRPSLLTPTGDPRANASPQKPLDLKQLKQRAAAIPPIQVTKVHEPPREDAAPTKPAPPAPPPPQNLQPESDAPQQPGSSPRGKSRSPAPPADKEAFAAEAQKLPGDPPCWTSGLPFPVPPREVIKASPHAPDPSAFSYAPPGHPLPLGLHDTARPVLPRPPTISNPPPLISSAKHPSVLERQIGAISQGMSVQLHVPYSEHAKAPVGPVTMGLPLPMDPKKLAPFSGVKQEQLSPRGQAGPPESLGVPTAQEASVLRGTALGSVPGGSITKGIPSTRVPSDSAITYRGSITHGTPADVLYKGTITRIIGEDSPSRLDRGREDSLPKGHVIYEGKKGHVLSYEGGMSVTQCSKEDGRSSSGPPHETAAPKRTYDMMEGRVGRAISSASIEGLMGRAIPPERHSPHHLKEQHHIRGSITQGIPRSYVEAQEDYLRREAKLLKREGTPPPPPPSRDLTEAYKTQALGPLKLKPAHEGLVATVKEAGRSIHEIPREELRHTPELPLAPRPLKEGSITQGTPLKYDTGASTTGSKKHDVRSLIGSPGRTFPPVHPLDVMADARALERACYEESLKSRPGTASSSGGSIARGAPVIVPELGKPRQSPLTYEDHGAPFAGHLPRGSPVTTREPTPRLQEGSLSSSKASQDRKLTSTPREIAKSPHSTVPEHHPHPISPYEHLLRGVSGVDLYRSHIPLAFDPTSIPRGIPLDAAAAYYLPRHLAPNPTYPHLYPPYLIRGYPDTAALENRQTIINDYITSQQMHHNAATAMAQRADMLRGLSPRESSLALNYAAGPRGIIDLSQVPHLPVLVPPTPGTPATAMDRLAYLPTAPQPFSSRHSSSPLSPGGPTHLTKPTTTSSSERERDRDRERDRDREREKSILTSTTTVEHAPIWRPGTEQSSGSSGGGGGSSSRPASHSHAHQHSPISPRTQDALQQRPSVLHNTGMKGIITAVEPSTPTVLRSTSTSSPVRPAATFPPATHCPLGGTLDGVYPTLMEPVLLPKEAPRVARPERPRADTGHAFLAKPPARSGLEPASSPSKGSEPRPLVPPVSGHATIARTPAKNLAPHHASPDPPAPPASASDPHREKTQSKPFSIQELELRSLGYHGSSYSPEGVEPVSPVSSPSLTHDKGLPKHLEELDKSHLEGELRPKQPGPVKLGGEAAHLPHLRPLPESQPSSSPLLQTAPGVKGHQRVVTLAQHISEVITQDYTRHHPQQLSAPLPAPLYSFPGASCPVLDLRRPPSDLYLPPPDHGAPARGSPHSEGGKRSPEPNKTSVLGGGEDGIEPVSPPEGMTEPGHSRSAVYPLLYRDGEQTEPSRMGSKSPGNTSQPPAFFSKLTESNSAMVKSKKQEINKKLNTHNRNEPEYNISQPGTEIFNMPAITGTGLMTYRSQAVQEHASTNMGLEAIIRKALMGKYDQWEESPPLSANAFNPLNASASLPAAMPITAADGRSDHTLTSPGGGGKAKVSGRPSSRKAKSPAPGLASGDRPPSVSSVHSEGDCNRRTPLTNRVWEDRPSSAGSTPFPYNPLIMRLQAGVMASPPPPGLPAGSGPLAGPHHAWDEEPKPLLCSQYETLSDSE

[4] = biological target: T1, Histone deacetylase 8 (Homo sapiens, UniProt Q9BY41); experiment: Inhibition of human recombinant HDAC8 using RHKAcKAc-AMC as substrate measured after 60 mins by fluorescence assay
T1 sequence (Q9BY41 whole entry): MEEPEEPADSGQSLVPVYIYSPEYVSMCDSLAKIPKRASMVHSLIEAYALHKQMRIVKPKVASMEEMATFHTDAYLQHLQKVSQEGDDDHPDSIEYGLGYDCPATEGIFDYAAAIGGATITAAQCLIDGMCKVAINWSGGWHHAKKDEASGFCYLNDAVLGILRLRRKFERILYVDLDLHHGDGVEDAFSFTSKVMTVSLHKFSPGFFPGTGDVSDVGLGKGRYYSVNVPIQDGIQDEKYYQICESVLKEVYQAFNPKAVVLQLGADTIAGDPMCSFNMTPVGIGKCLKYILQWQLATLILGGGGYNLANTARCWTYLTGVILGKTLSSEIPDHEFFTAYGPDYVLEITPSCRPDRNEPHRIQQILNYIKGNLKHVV

[5] = biological target: Histone deacetylase 2 (Homo sapiens, UniProt Q92769); experiment: Inhibition of recombinant human C-terminal GST-tagged HDAC2 (1 to 488 residues) expressed in baculovirus infected insect cells using RHKKAc-AMC as substrate measured after 60 mins by fluorescence assay
Histone deacetylase 2, sequence (Q92769 whole entry, the tested form may be a part): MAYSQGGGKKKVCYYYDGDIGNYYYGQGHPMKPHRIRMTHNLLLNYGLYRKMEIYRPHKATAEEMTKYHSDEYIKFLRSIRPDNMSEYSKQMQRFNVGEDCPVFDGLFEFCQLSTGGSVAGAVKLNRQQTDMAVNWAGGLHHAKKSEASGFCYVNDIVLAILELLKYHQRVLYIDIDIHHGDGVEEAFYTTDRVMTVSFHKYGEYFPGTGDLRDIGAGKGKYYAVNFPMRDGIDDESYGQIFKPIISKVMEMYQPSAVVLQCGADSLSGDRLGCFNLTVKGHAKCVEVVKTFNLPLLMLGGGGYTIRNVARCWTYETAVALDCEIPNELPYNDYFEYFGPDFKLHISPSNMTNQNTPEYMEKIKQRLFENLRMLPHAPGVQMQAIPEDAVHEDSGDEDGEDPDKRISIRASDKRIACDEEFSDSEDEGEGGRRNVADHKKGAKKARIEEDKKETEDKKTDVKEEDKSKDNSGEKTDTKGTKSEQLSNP

[6] = tested on: KB-VIN; experiment: Induction of apoptosis in human KB-VIN cells assessed as increase in cleaved caspase-8 expression at 0.01 to 0.5 uM by Western blot analysis; format: functional, cell-based; settings: dose 0.01-0.5 µM; method in brief: as §1
[7] = tested on: KB; experiment: Antiproliferative activity against human KB cells incubated for 48 hrs by SRB assay; format: functional
Method in brief: (§2)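 KB parental and resistant sublines kept in RPMI 1640 with 5% FBS at 37 °C, 5% CO2. Cells plated, left overnight, then given graded compound concentrations for 48 h. A time-zero plate was fixed with 10% TCA at dosing. Cells were stained with 0.4% SRB in 1% acetic acid, unbound dye washed off, bound dye dissolved in 10 mM Tris base, and absorbance read at 515 nm.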

[8] = Antiproliferative activity against human KB-VIN cells incubated for 48 hrs by SRB assay; format: functional; settings: KBVIN; method in brief: as §2
[9] = tested on: KB-VIN; experiment: Induction of apoptosis in human KB-VIN cells assessed as increase in cleaved caspase-3 expression at 0.01 to 0.5 uM by Western blot analysis; format: functional, cell-based; settings: dose 0.01-0.5 µM; method in brief: as §1
[10] = biological target: Histone deacetylase 1 (Homo sapiens, UniProt Q13547); experiment: Inhibition of recombinant human full-length C-terminal FLAG-His tagged HDAC1 (1 to 482 residues) expressed in Sf21 insect cells using RHK-K(Ac)-AMC as substrate measured after 60 mins by fluorescence assay
Histone deacetylase 1, sequence (Q13547 whole entry, the tested form may be a part): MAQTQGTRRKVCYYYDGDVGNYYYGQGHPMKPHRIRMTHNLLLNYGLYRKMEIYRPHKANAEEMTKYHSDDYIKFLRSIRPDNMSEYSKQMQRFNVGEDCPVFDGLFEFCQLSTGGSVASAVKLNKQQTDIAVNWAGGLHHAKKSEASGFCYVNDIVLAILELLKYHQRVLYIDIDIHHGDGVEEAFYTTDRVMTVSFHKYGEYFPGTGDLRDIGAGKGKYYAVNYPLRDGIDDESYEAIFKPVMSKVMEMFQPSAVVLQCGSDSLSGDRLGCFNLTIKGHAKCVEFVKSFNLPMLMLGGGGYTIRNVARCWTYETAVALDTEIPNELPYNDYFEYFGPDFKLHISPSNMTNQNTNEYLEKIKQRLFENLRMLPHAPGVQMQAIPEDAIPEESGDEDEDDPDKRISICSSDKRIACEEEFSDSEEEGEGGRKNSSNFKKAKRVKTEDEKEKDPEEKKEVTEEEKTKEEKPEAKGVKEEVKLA

[11] = Antiproliferative activity against human KB7D cells incubated for 48 hrs by SRB assay; format: functional; method in brief: as §2
[12] = tested on: KB7D; experiment: Induction of apoptosis in human KB7D cells assessed as increase in activated gammaH2AX expression measured after 24 hrs by Western blot analysis; format: functional, cell-based; method in brief: as §1
[13] = tested on: KB7D; experiment: Induction of apoptosis in human KB7D cells assessed as increase in activated gammaH2AX expression at 5 uM measured after 24 hrs by Western blot analysis; format: functional, cell-based; method in brief: as §1

| Compound | GI50 [7] [nM] | GI50 [8] [nM] | GI50 [11] [nM] | further results |
| --- | --- | --- | --- | --- |
| COc1ccc(S(=O)(=O)Nc2ccccc2CCc2ccc(C(=O)Nc3cc(F)ccc3N)cc2)cc1 | 66 | 29 | 12 | Activity [1]: Active; Activity [2]: Active; IC50 [3]: 1750 nM; IC50 [4]: > 10000 nM; IC50 [5]: 9080 nM; Activity [6]: Active; Activity [9]: Active; IC50 [10]: > 10000 nM |
| COc1cc([C@@H]2c3cc4c(cc3[C@@H](O[C@@H]3O[C@@H]5CO[C@@H](C)O[C@H]5[C@H](O)[C@H]3O)[C@H]3COC(=O)[C@H]23)OCO4)cc(OC)c1O [ETOPOSIDE] | 8390 | – | 98600 | Activity [12]: Active |
| Nc1ccccc1NC(=O)c1ccc(CNC(=O)OCc2cccnc2)cc1 [ENTINOSTAT] | 6630 | 7710 | 5680 | Activity [13]: Active |
| COc1ccc(S(=O)(=O)Nc2ccccc2CCc2ccccc2)cc1 | 4410 | – | – | – |
| COc1ccc(S(=O)(=O)Nc2ccccc2CCc2ccc(C(=O)Nc3ccccc3N)cc2)cc1OC | 888 | – | – | – |
| Nc1ccccc1NC(=O)c1ccc(CCc2ccccc2NS(=O)(=O)c2ccc(Cl)cc2)cc1 | 448 | – | – | – |
| COc1ccc(S(=O)(=O)Nc2ccccc2CCc2ccc(C(=O)Nc3cccc(N)c3)cc2)cc1 | 697 | – | – | – |
| COc1cccc(S(=O)(=O)Nc2ccccc2CCc2ccc(C(=O)Nc3ccccc3N)cc2)c1 | 462 | – | – | – |

The next lines start with results.

| GI50 [7] [nM] | Compound | GI50 [8] [nM] | GI50 [11] [nM] | further results |
| --- | --- | --- | --- | --- |
| 23 | COc1ccc(S(=O)(=O)Nc2ccccc2CCc2ccc(C(=O)Nc3ccccc3N)cc2)cc1 | 31 | 22 | Activity [1]: Active; Activity [2]: Active; IC50 [3]: 2550 nM; IC50 [4]: > 10000 nM; IC50 [5]: > 10000 nM; Activity [6]: Active; Activity [9]: Active; IC50 [10]: 1190 nM |
| 884 | Nc1ccccc1NC(=O)c1ccc(CCc2ccccc2NS(=O)(=O)c2ccc(F)cc2)cc1 | – | – | – |
| 660 | COc1ccc(S(=O)(=O)Nc2ccccc2/C=C/c2ccc(C(=O)Nc3ccccc3N)cc2)cc1 | – | – | – |
| 124 | Nc1ccccc1NC(=O)c1ccc(CCc2ccccc2NS(=O)(=O)c2ccc(Br)cc2)cc1 | – | – | – |
| 60 | COc1ccc(S(=O)(=O)Nc2ccccc2OCc2ccc(C(=O)Nc3ccccc3N)cc2)cc1 | 42 | 62 | IC50 [3]: 7920 nM; IC50 [4]: > 10000 nM; IC50 [5]: 4950 nM; IC50 [10]: 5450 nM |
